Measured values from PMC4516694 (Bioorganic & medicinal chemistry, 2015).
One block for each compound: values may come before it.

How the values were obtained:
[1] = target: T1, transfected human CRF1 receptors in HEK293T cells (Homo sapiens, UniProt P34998); assay: In vitro competition binding assay at 23 °C vs. [125I]-Tyr0-sauvagine; details: for Ki: Ki (nM) ± SEM, vs. [125I]-Tyr0-sauvagine, HEK293T cell membranes
T1 sequence (P34998 24-415): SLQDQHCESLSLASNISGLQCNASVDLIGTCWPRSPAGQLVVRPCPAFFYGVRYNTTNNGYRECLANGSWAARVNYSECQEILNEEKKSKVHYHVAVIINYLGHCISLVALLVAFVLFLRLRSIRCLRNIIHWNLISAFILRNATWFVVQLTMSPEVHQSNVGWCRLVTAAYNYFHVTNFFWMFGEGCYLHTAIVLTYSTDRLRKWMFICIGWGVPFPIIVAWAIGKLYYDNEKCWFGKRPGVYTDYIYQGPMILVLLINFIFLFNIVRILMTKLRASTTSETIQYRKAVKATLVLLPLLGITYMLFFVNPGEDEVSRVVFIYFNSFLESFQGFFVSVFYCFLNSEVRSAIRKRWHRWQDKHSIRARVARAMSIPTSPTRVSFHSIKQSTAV
Procedure, shortened: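 Human CRF1 plasmid transiently lipofected into HEK293T (DMEM, 10% FBS, grown to 75% confluency); cells harvested 48 h post-transfection; membranes homogenized in pH 7.2 HEPES/MgCl2/EGTA/BSA/aprotinin buffer. ~80 pM [125I]sauvagine plus test compound (10−13–10−5 M final), 2 h, 23 °C; filtered over polyethyleneamine-soaked filters and cold-washed. Triplicates; Ki by one-site competition fit (Kd 0.5 nM); ratios from Ki values.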

CRF1 receptor [2] = details: read-out: Ki, previously reported value; cited from earlier work
Rat microPET imaging = assay type: in vivo, male Sprague-Dawley rat; details: anesthetized rat
Procedure, shortened: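 One male Sprague-Dawley rat on an Inveon microPET/CT: isoflurane induction at 3–4%, maintained at 1–1.5% by nose cone. Prone, warmed with circulating air; Co-57 transmission scan for attenuation correction. F-18 radiotracer given by tail vein injection, then dynamic imaging for 60 min.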

CRF1 receptor [3] = assay: Non-human primate microPET imaging; assay type: in vivo, male cynomolgus monkey; details: anesthetized cynomolgus monkey
Procedure, shortened: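 Male cynomolgus monkey on a Siemens MicroPET Focus 220. A Co-57 point-source transmission scan was used for attenuation correction. F-18 radiotracer given by saphenous vein injection, then dynamic imaging for 120 min.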

SMILES: Cc1cc(N(C)CCCC[18F])n2nc(C)c(-c3ccc(Cl)cc3Cl)c2n1 [[^18F]28, 3-(2,4-dichlorophenyl)-N-(4-[^18F]fluorobutyl)-N,2,5-trimethylpyrazolo[1,5-a]pyrimidin-7-amine]
- liver uptake (SUV) (Rat microPET imaging; at 3 min, tail vein injection): 5.4 SUV
- brain uptake (SUV) (Rat microPET imaging; at 5 min, tail vein injection): 2 SUV
- brain penetrance (Rat microPET imaging; microPET): brain penetrance was achieved
- stability to defluorination (bone visualization) (Rat microPET imaging; microPET): stable to defluorination
- brain penetrance (CRF1 receptor [3]; microPET): brain penetrance was achieved
- radioactivity uptake in the skull and sphenoid region / defluorination (CRF1 receptor [3]; microPET TACs): high radioactivity uptake in the skull, and sphenoid bone and/or sphenoid sinus, suggests defluorination
- specific binding in brain (high vs low CRF1 receptor density regions) (CRF1 receptor [3]; microPET TACs): little or no specific binding

SMILES: Cc1cc(N(C)CCOCCF)n2nc(C)c(-c3ccc(Cl)cc3Cl)c2n1 [Compound 26, 3-(2,4-dichlorophenyl)-N-(2-(2-fluoroethoxy)ethyl)-N,2,5-trimethylpyrazolo[1,5-a]pyrimidin-7-amine]
- decrease in affinity relative to compounds 27, 28, 29 and 30 ([1]; 23 °C): ≥ 10 fold
- Ki ([1]; 23 °C): 12.4 ± 1.06 nM
- fold loss of affinity relative to 29 ([1]; ratio of Ki values, Table 1): ~ 26 fold
- fold loss of affinity upon changing 28 to 26 ([1]; ratio of Ki values, Table 1): ~12 fold
- fold lower binding affinity than 27 or 28 ([1]; ratio of Ki values, Table 1): 10 – 12 fold

SMILES: Cc1cc(N(C)CCCCF)n2nc(C)c(-c3ccc(Cl)cc3Cl)c2n1 [Compound 28, 3-(2,4-dichlorophenyl)-N-(4-fluorobutyl)-N,2,5-trimethylpyrazolo[1,5-a]pyrimidin-7-amine]
- Ki ([1]; 23 °C): 1.07 ± 0.21 nM
- fold loss of affinity relative to 29 ([1]; ratio of Ki values, Table 1): ~ 2.3 fold

SMILES: Cc1cc(N(C)CCOCC[18F])n2nc(C)c(-c3ccc(Cl)cc3Cl)c2n1 [[^18F]26, 3-(2,4-dichlorophenyl)-N-(2-(2-[^18F]fluoroethoxy)ethyl)-N,2,5-trimethylpyrazolo[1,5-a]pyrimidin-7-amine]
- brain uptake and washout compared with the other radiotracers (CRF1 receptor [3]; microPET TACs): entered the brain more rapidly and washed out more rapidly
- radioactivity uptake in the skull and sphenoid region / defluorination (CRF1 receptor [3]; microPET TACs): rapid uptake and then a steady washout

SMILES: Cc1cc(N(CCF)CCCCF)n2nc(C)c(-c3ccc(Cl)cc3Cl)c2n1 [Compound 30, 3-(2,4-dichlorophenyl)-N-(4-fluorobutyl)-N-(2-fluoroethyl)-2,5-dimethylpyrazolo[1,5-a]pyrimidin-7-amine]
- Ki ([1]; 23 °C): 0.59 ± 0.04 nM

SMILES: CCN(CCOCC[18F])c1cc(C)nc2c(-c3ccc(Cl)cc3Cl)c(C)nn12 [[^18F]27, 3-(2,4-dichlorophenyl)-N-ethyl-N-(2-(2-[^18F]fluoroethoxy)ethyl)-2,5-dimethylpyrazolo[1,5-a]pyrimidin-7-amine]
- radioactivity uptake in the skull and sphenoid region / defluorination (CRF1 receptor [3]; microPET TACs): rapid uptake and then a steady washout
- specific binding in brain (high vs low CRF1 receptor density regions) (CRF1 receptor [3]; microPET TACs): little or no specific binding
- time of peak brain uptake (CRF1 receptor [3]; microPET TACs): 5 to 15 min

SMILES: [2H]C([2H])([18F])C([2H])([2H])C([2H])([2H])C([2H])([2H])N(C)c1cc(C)nc2c(-c3ccc(Cl)cc3Cl)c(C)nn12 [[^18F]28-d8, 3-(2,4-dichlorophenyl)-N-(4-[^18F]fluorobutyl-1,1,2,2,3,3,4,4-d8)-N,2,5-trimethylpyrazolo[1,5-a]pyrimidin-7-amine]
- brain uptake and washout compared with the other radiotracers (CRF1 receptor [3]; microPET TACs): very similar to that of [^18F]28
- radioactivity uptake in the skull and sphenoid region / defluorination (CRF1 receptor [3]; microPET TACs): reduced somewhat relative to [^18F]28 but defluorination was not completely prevented

Now from value to compound, other results behind:

- Ki ([1]; 23 °C): 0.47 ± 0.08 nM
SMILES: CCCN(CCC)c1cc(C)nc2c(-c3ccc(Cl)cc3Cl)c(C)nn12 [Compound 21, 3-(2,4-dichlorophenyl)-2,5-dimethyl-N,N-dipropylpyrazolo[1,5-a]pyrimidin-7-amine]

- Ki ([1]; 23 °C): 0.46 ± 0.06 nM
SMILES: CCCCN(CC)c1cc(C)nc2c(-c3ccc(Cl)cc3Cl)c(C)nn12 [Compound 22, N-butyl-3-(2,4-dichlorophenyl)-N-ethyl-2,5-dimethylpyrazolo[1,5-a]pyrimidin-7-amine]
- Ki (CRF1 receptor [2]): 0.9 ± 0.1 nM

- Ki ([1]; 23 °C): 0.47 ± 0.1 nM
SMILES: CCN(CCCCF)c1cc(C)nc2c(-c3ccc(Cl)cc3Cl)c(C)nn12 [Compound 29, 3-(2,4-dichlorophenyl)-N-ethyl-N-(4-fluorobutyl)-2,5-dimethylpyrazolo[1,5-a]pyrimidin-7-amine]

- fold stronger binding affinity relative to [18F]28 [1]: ~ 2 fold
- brain uptake and washout compared with the other radiotracers (CRF1 receptor [3]; microPET TACs): the overall amount of uptake was less
SMILES: CCN(CCCC[18F])c1cc(C)nc2c(-c3ccc(Cl)cc3Cl)c(C)nn12 [[^18F]29, 3-(2,4-dichlorophenyl)-N-ethyl-N-(4-[^18F]fluorobutyl)-2,5-dimethylpyrazolo[1,5-a]pyrimidin-7-amine]
- radioactivity uptake in the skull and sphenoid region / defluorination (CRF1 receptor [3]; microPET TACs): less than that of [^18F]28 and [^18F]28-d8

- Ki ([1]; 23 °C): 1.17 ± 0.07 nM
- fold loss of affinity relative to 29 ([1]; ratio of Ki values, Table 1): ~ 2.5 fold
SMILES: CCN(CCOCCF)c1cc(C)nc2c(-c3ccc(Cl)cc3Cl)c(C)nn12 [Compound 27, 3-(2,4-dichlorophenyl)-N-ethyl-N-(2-(2-fluoroethoxy)ethyl)-2,5-dimethylpyrazolo[1,5-a]pyrimidin-7-amine]
